According to ChEMBL document CHEMBL1121938, “Hypocholesterolemic and antiaggregatory properties of 2-hydroxytetronic acid redox analogues an their relationship to clofibric acid” (1982):

Experiments:
[1] = test system: Rattus norvegicus; test: Effect of compound was measured on serum total cholesterol in male Dawley rats at the dose of 0.2 mmol/kg (day+7).; type: functional, organism-based
Summary of the method: (§1)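 Serum total cholesterol was measured enzymatically on a bichromatic analyzer. Serum was separated after clotting on ice (2000g, 10 min), held at 4 °C and assayed within 48 h. Rats were male Sprague-Dawley on a high-cholesterol diet, n = 6, dosed orally twice daily for 14 days in 0.25% methylcellulose (1.0 mL/100 g). They were fasted 16-18 h before each bleed. Results are in mg/dL ± SD.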

[2] = test system: Rattus norvegicus; test: Effect of compound was measured on serum total cholesterol in male Dawley rats at the dose of 0.2 mmol/kg (day-1).; type: functional, organism-based; summary of the method: as §1
[3] = test system: Rattus norvegicus; test: Effect of compound was measured on serum total triglycerides in male Dawley rats at the dose of 0.2 mmol/kg (day+10).; type: functional, organism-based
Summary of the method: (§2)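 Serum triglycerides were measured with an enzymatic triglyceride reagent on a bichromatic analyzer. Rats were male Sprague-Dawley (180-210 g) fed a high-cholesterol diet, n = 6 per group, dosed orally twice daily for 14 days in 0.25% methylcellulose or vehicle. They were fasted 16-18 h before blood collection on days -1, +4, +7, +10 (orbital plexus, light ether) and +14 (aorta). Analysis was repeated-measures ANOVA with Duncan's test.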

[4] = test system: Rattus norvegicus; test: Effect of compound was measured on serum total triglycerides in male Dawley rats at the dose of 0.2 mmol/kg (day+14).; type: functional, organism-based; summary of the method: as §2
[5] = test system: Rattus norvegicus; test: Effect of compound was measured on serum total triglycerides in male Dawley rats at the dose of 0.2 mmol/kg (day+4).; type: functional, organism-based; summary of the method: as §2
[6] = test system: Rattus norvegicus; test: Effect of compound was measured on serum total triglycerides in male Dawley rats at the dose of 0.2 mmol/kg (day+7).; type: functional, organism-based; summary of the method: as §2
[7] = test system: Rattus norvegicus; test: Effect of compound was measured on serum total cholesterol in male Dawley rats at the dose of 0.2 mmol/kg (day+10).; type: functional, organism-based; summary of the method: as §1
[8] = test system: Rattus norvegicus; test: Effect of compound was measured on serum total cholesterol in male Dawley rats at the dose of 0.2 mmol/kg (day+4).; type: functional, organism-based; summary of the method: as §1
[9] = test system: Rattus norvegicus; test: Effect of compound was measured on serum alpha-lipoprotein in male Dawley rats at the dose of 0.4 mmol/kg (day+10).; type: functional
Summary of the method: (§3)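 Male Sprague-Dawley rats (180-210 g) fed a high-cholesterol diet for 1 week before and throughout dosing. Groups of n = 6 were dosed orally twice daily for 14 days in 0.25% methylcellulose, with vehicle controls. Rats were fasted 16-18 h before orbital bleeds on days -1, +4, +7 and +10, and by aortic exsanguination on day +14. Serum α-lipoprotein cholesterol was measured by polyanionic precipitation, in mg/dL ± SD.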

[10] = test system: Rattus norvegicus; test: Effect of compound was measured on serum alpha-lipoprotein in male Dawley rats at the dose of 0.4 mmol/kg (day+4).; type: functional; summary of the method: as §3
[11] = test system: Rattus norvegicus; test: Effect of compound was measured on serum alpha-lipoprotein in male Dawley rats at the dose of 0.4 mmol/kg (day+7).; type: functional; summary of the method: as §3
[12] = test system: Rattus norvegicus; test: Effect of compound was measured on serum alpha-lipoprotein in male Dawley rats at the dose of 0.4 mmol/kg (day-1).; type: functional; summary of the method: as §3
[13] = test system: Rattus norvegicus; test: Effect of compound was measured on serum alpha-lipoprotein in male Dawley rats at the dose of 0.4 mmol/kg (day14).; type: functional; summary of the method: as §3
[14] = test system: Rattus norvegicus; test: Effect of compound was measured on serum alpha-lipoprotein in male Dawley rats at the dose of 0.2 mmol/kg (day+10).; type: functional; summary of the method: as §3
[15] = test system: Rattus norvegicus; test: Effect of compound was measured on serum alpha-lipoprotein in male Dawley rats at the dose of 0.2 mmol/kg (day+14).; type: functional; summary of the method: as §3
[16] = test system: Rattus norvegicus; test: Effect of compound was measured on serum alpha-lipoprotein in male Dawley rats at the dose of 0.2 mmol/kg (day+4).; type: functional; summary of the method: as §3
[17] = test system: Rattus norvegicus; test: Effect of compound was measured on serum alpha-lipoprotein in male Dawley rats at the dose of 0.2 mmol/kg (day+7).; type: functional; summary of the method: as §3
[18] = test system: Rattus norvegicus; test: Effect of compound was measured on serum alpha-lipoprotein in male Dawley rats at the dose of 0.2 mmol/kg (day-1).; type: functional; summary of the method: as §3
[19] = test system: Rattus norvegicus; test: Effect of compound was measured on serum total cholesterol in male Dawley rats at the dose of 0.4 mmol/kg (day+10).; type: functional, organism-based; summary of the method: as §1
[20] = test system: Rattus norvegicus; test: Effect of compound was measured on serum total cholesterol in male Dawley rats at the dose of 0.4 mmol/kg (day+14).; type: functional, organism-based; summary of the method: as §1
[21] = test system: Rattus norvegicus; test: Effect of compound was measured on serum total cholesterol in male Dawley rats at the dose of 0.4 mmol/kg (day+4).; type: functional, organism-based; summary of the method: as §1
[22] = test system: Rattus norvegicus; test: Effect of compound was measured on serum total cholesterol in male Dawley rats at the dose of 0.4 mmol/kg (day+7).; type: functional, organism-based; summary of the method: as §1
[23] = test system: Rattus norvegicus; test: Effect of compound was measured on serum total cholesterol in male Dawley rats at the dose of 0.4 mmol/kg (day-1).; type: functional, organism-based; summary of the method: as §1
[24] = test system: Rattus norvegicus; test: Effect of compound was measured on serum total triglycerides in male Dawley rats at the dose of 0.4 mmol/kg (day+10).; type: functional, organism-based; summary of the method: as §2
[25] = test system: Rattus norvegicus; test: Effect of compound was measured on serum total triglycerides in male Dawley rats at the dose of 0.4 mmol/kg (day+14).; type: functional, organism-based; summary of the method: as §2
[26] = test system: Rattus norvegicus; test: Effect of compound was measured on serum total triglycerides in male Dawley rats at the dose of 0.4 mmol/kg (day+4); type: functional, organism-based; summary of the method: as §2
[27] = test system: Rattus norvegicus; test: Effect of compound was measured on serum total triglycerides in male Dawley rats at the dose of 0.4 mmol/kg (day+7).; type: functional, organism-based; summary of the method: as §2
[28] = test system: Rattus norvegicus; test: Effect of compound was measured on serum total triglycerides in male Dawley rats at the dose of 0.4 mmol/kg (day-1); type: functional, organism-based; summary of the method: as §2
[29] = test system: Rattus norvegicus; test: Effect of compound was measured on serum total triglycerides in male Dawley rats at the dose of 0.2 mmol/kg (day-1).; type: functional, organism-based; summary of the method: as §2
[30] = test system: Rattus norvegicus; test: Effect of compound was measured on serum total cholesterol in male Dawley rats at the dose of 0.2 mmol/kg (day+14).; type: functional, organism-based; summary of the method: as §1
[31] = test system: Rattus norvegicus; test: Effect of compound on liver CH levels in male Dawley rats at the dose of 0.2 mmol/kg; type: functional
Summary of the method: (§4)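 Male Sprague-Dawley rats (180-210 g) were kept on a high-cholesterol diet for 1 week before and throughout treatment. Groups of n = 6 received drug in 0.25% methylcellulose orally twice daily for 14 days, or vehicle. After a 16-18 h fast, livers were excised at day +14 and homogenized in 0.1 M Tris-HCl pH 7.2 with 1.15% KCl. Lipids were extracted from 25% w/v homogenate and reported as g/100 g wet liver ± SD; groups compared by ANOVA and Duncan's test.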

[32] = test system: Rattus norvegicus; test: Effect of compound on liver CH levels in male Dawley rats at the dose of 0.4 mmol/kg; type: functional; design: unit: g/100 g wet liver; summary of the method: as §4
[33] = test system: Rattus norvegicus; test: Effect of compound on liver TG levels in male Dawley rats at the dose of 0.2 mmol/kg; type: functional; summary of the method: as §4
[34] = test system: Rattus norvegicus; test: Effect of compound on liver TG levels in male Dawley rats at the dose of 0.4 mmol/kg; type: functional; design: unit: g/100 g wet liver; summary of the method: as §4
[35] = Effect of compound on liver to body weight ratio in male Dawley rats at the dose of 0.2 mmol/kg; type: functional
Summary of the method: (§5)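 Male Sprague-Dawley rats (180-210 g) were kept on a cholesterol-rich diet and dosed orally twice daily for 14 days in 0.25% methylcellulose; vehicle controls received the same; n = 6 per group. After a 16-18 h fast, rats were exsanguinated at day +14. Livers were removed, rinsed in ice-cold buffer, blotted and weighed, and related to body weight. Data were analysed by repeated-measures ANOVA with Duncan's multiple range test.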

[36] = Effect of compound was measured on serum heparin-MnCl2 precipated ipoprotein Dawley rats at 0.2 mmol/kg dose(day+10).; type: functional
Summary of the method: (§6)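 Cholesterol-fed male Sprague-Dawley rats, n = 6 per group, given compound or 0.25% methylcellulose orally twice daily for 14 days, and fasted 16-18 h before each bleed (days -1, +4, +7, +10, +14). Heparin-MnCl2 precipitable lipoprotein cholesterol was taken as serum total cholesterol minus α-lipoprotein cholesterol. It is reported as a ratio to α-LP cholesterol ± SD. Analysis was ANOVA with repeated measures and Duncan's test.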

[37] = Effect of compound was measured on serum heparin-MnCl2 precipated ipoprotein Dawley rats at 0.2 mmol/kg dose(day+14).; type: functional; summary of the method: as §6
[38] = Effect of compound was measured on serum heparin-MnCl2 precipated ipoprotein Dawley rats at 0.2 mmol/kg dose(day+4).; type: functional; summary of the method: as §6
[39] = Effect of compound was measured on serum heparin-MnCl2 precipated ipoprotein Dawley rats at 0.2 mmol/kg dose(day+7).; type: functional; summary of the method: as §6
[40] = Effect of compound was measured on serum heparin-MnCl2 precipated ipoprotein Dawley rats at 0.2 mmol/kg dose(day-1).; type: functional; summary of the method: as §6
[41] = Effect of compound was measured on serum heparin-MnCl2 precipated ipoprotein Dawley rats at 0.4 mmol/kg dose(day+10).; type: functional; summary of the method: as §6
[42] = Effect of compound was measured on serum heparin-MnCl2 precipated ipoprotein Dawley rats at 0.4 mmol/kg dose(day+4).; type: functional; summary of the method: as §6
[43] = Effect of compound was measured on serum heparin-MnCl2 precipated ipoprotein Dawley rats at 0.4 mmol/kg dose(day+7).; type: functional; summary of the method: as §6
[44] = Effect of compound was measured on serum heparin-MnCl2 precipated ipoprotein Dawley rats at 0.4 mmol/kg dose(day-1).; type: functional; summary of the method: as §6
[45] = Effect of compound on liver to body weight ratio in male Dawley rats at the dose of 0.4 mmol/kg; type: functional; summary of the method: as §5
[46] = Effect of compound was measured on serum heparin-MnCl2 precipated ipoprotein Dawley rats at 0.4 mmol/kg dose(day+14).; type: functional; summary of the method: as §6

O=C1C(O)=C(O)OC1c1ccc(Cl)cc1 (stereo unspecified)
serum total cholesterol [1]: 204 mg/dL
serum total cholesterol [2]: 276 mg/dL
Serum total triglycerides [3]: 193 mg/dL
Serum total triglycerides [4]: 148 mg/dL
Serum total triglycerides [5]: 251 mg/dL
Serum total triglycerides [6]: 204 mg/dL
serum total cholesterol [7]: 161 mg/dL
serum total cholesterol [8]: 195 mg/dL
Alpha-lipoprotein cholesterol [9]: 52.2 mg/dL
Alpha-lipoprotein cholesterol [10]: 41.8 mg/dL
Alpha-lipoprotein cholesterol [11]: 46 mg/dL
Alpha-lipoprotein cholesterol [12]: 39.7 mg/dL
Alpha-lipoprotein cholesterol [13]: 61 mg/dL
Alpha-lipoprotein cholesterol [14]: 38.8 mg/dL
Alpha-lipoprotein cholesterol [15]: 48.5 mg/dL
Alpha-lipoprotein cholesterol [16]: 43.8 mg/dL
Alpha-lipoprotein cholesterol [17]: 42.5 mg/dL
Alpha-lipoprotein cholesterol [18]: 40.8 mg/dL
serum total cholesterol [19]: 135 mg/dL
serum total cholesterol [20]: 138 mg/dL
serum total cholesterol [21]: 154 mg/dL
serum total cholesterol [22]: 125 mg/dL
serum total cholesterol [23]: 196 mg/dL
Serum total triglycerides [24]: 139 mg/dL
Serum total triglycerides [25]: 87.8 mg/dL
Serum total triglycerides [26]: 167 mg/dL
Serum total triglycerides [27]: 147 mg/dL
Serum total triglycerides [28]: 193 mg/dL
Serum total triglycerides [29]: 313 mg/dL
serum total cholesterol [30]: 145 mg/dL
Liver CH levels [31]: 3.28
Liver CH levels [32]: 2.93
Liver TG [33]: 4.82
Liver TG [34]: 5.08
Ratio [35]: 3.8
Ratio [36]: 3.33
Ratio [37]: 2.2
Ratio [38]: 3.72
Ratio [39]: 4.03
Ratio [40]: 6.03
Ratio [41]: 1.75
Ratio [42]: 2.79
Ratio [43]: 1.74
Ratio [44]: 3.96
Ratio [45]: 3.6
Ratio [46]: 1.39
